Laboratory results: ChEMBL document CHEMBL1148420, “Identification and synthesis of [1,2,4]triazolo[3,4-a]phthalazine derivatives as high-affinity ligands to the alpha 2 delta-1 subunit of voltage gated calcium channel” (Bioorg Med Chem Lett, 2004)

These compounds were tested against T1, Voltage-dependent calcium channel subunit alpha-2/delta-1 (Homo sapiens, UniProt P54289) (assay: Binding affinity against alpha2 delta-1 subunit of voltage-gated calcium channel in human.).
Outline: (§1)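 [3H]gabapentin displacement binding on A710 membranes (HEK 293 cells stably transfected with human α1B, β3a and α2δ-1b subunits), following a literature method.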

T1 sequence (P54289 25-956 limits assumed): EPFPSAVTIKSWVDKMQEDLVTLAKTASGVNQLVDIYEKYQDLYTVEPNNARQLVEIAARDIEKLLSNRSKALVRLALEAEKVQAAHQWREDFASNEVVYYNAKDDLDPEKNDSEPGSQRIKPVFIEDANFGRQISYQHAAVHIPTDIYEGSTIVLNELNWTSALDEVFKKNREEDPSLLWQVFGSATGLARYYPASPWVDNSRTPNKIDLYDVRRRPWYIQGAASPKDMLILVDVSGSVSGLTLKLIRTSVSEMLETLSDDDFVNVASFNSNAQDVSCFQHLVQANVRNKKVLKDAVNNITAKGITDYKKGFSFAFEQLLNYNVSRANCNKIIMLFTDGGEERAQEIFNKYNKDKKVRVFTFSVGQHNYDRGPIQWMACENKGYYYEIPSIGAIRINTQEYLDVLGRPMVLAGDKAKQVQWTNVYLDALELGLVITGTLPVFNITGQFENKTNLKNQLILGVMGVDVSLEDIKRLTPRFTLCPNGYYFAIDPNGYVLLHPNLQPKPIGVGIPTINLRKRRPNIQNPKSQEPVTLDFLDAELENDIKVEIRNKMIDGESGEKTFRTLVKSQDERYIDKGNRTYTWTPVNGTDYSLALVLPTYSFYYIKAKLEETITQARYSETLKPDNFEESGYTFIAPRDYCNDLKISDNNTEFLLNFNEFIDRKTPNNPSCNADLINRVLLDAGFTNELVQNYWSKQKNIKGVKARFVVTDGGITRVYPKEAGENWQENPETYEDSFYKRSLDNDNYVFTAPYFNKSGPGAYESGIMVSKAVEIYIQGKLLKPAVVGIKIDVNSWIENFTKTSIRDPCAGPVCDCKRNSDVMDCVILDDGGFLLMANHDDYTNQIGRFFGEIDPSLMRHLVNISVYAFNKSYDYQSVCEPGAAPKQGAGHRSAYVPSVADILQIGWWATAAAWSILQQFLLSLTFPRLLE
T1 sequence (P54289 957-1103 limits assumed): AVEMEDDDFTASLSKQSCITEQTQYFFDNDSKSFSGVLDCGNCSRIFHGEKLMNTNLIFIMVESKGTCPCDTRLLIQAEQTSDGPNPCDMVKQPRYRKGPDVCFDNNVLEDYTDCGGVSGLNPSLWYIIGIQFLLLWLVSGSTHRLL

SMILES	IC50 [nM]
[3H]c1cccc(CCN[C@@H](C)c2cccc(COc3nn4c(C(F)(F)F)nnc4c4ccccc34)n2)c1	30
C[C@H](NCCc1cccc(Br)c1)c1cccc(COc2nn3c(C(F)(F)F)nnc3c3ccccc23)n1	28
CN(CCc1ccccc1)Cc1cccc(COc2nn3c(C(F)(F)F)nnc3c3ccccc23)n1	10000
Fc1ccc(CCNCc2cccc(COc3nn4c(C(F)(F)F)nnc4c4ccccc34)n2)cc1	630
C[C@H](NCCc1ccccc1)c1cccc(COc2nn3c(C(F)(F)F)nnc3c3ccccc23)n1	30
CC(C)(Cc1ccccc1)NCc1cccc(COc2nn3c(C(F)(F)F)nnc3c3ccccc23)n1	10000
Cc1ccc(CCNCc2cccc(COc3nn4c(C(F)(F)F)nnc4c4ccccc34)n2)cc1	260
Fc1cccc(CCNCc2cccc(COc3nn4c(C(F)(F)F)nnc4c4ccccc34)n2)c1	161
C[C@@H](Cc1ccccc1)NCc1cccc(COc2nn3c(C(F)(F)F)nnc3c3ccccc23)n1	700
Cc1ccccc1CCNCc1cccc(COc2nn3c(C(F)(F)F)nnc3c3ccccc23)n1	448
C[C@@H](NCCc1ccccc1)c1cccc(COc2nn3c(C(F)(F)F)nnc3c3ccccc23)n1	10000
Cc1cccc(CCNCc2cccc(COc3nn4c(C(F)(F)F)nnc4c4ccccc34)n2)c1	15
FC(F)(F)c1nnc2c3ccccc3c(OCc3cccc(CNC4C[C@H]4c4ccccc4)n3)nn12 (mixture of isomers)	229
CC(C)C(NCCc1ccccc1)c1cccc(COc2nn3c(C(F)(F)F)nnc3c3ccccc23)n1 (racemic)	174
CC(Cc1ccccc1)NCc1cccc(COc2nn3c(C(F)(F)F)nnc3c3ccccc23)n1 (racemic)	1370
Cc1cccc(CCNC(C)c2cccc(COc3nn4c(C(F)(F)F)nnc4c4ccccc34)n2)c1 (racemic)	29
CC(NCCc1ccccc1)c1cccc(COc2nn3c(C(F)(F)F)nnc3c3ccccc23)n1 (racemic)	36
CC(CNCc1cccc(COc2nn3c(C(F)(F)F)nnc3c3ccccc23)n1)c1ccccc1 (racemic)	198
CCC(NCCc1ccccc1)c1cccc(COc2nn3c(C(F)(F)F)nnc3c3ccccc23)n1 (racemic)	183

The compounds below were run against T1, Voltage-dependent calcium channel subunit alpha-2/delta-1 (assay: Binding affinity against alpha-2 delta-1 subunit of voltage gated subunit of Ca+2 channel in human).
Outline: as §1

SMILES	IC50 [nM]
c1ccc(CCNCc2cccc(COc3nn4c(-c5ccccc5)nnc4c4ccccc34)n2)cc1	195
COc1cccc(CCNCc2cccc(COc3nn4c(C(F)(F)F)nnc4c4ccccc34)n2)c1	116
COc1ccc(CCNCc2cccc(COc3nn4c(C(F)(F)F)nnc4c4ccccc34)n2)cc1	829
CCc1nnc2c3ccccc3c(OCc3cccc(CNCCc4ccccc4)n3)nn12	241
CSc1nnc2c3ccccc3c(OCc3cccc(CNCCc4ccccc4)n3)nn12	194
c1ccc(CCNCc2cccc(COc3nn4cnnc4c4ccccc34)n2)cc1	230
Fc1ccccc1CCNCc1cccc(COc2nn3c(C(F)(F)F)nnc3c3ccccc23)n1	291
c1ccc(CCNCc2cccc(COc3nn4c(C5CCCCC5)nnc4c4ccccc34)n2)cc1	145
Cc1cc(-c2nnc3c4ccccc4c(OCc4cccc(CNCCc5ccccc5)n4)nn23)no1	220
Cc1nnc2c3ccccc3c(OCc3cccc(CNCCc4ccccc4)n3)nn12	145
COCc1nnc2c3ccccc3c(OCc3cccc(CNCCc4ccccc4)n3)nn12	131
CC(C)c1nnc2c3ccccc3c(OCc3cccc(CNCCc4ccccc4)n3)nn12	342
c1ccc(CCNCc2cccc(COc3nn4c(C5CC5)nnc4c4ccccc34)n2)cc1	272
FC(F)(F)c1nnc2c3ccccc3c(OCc3cccc(CNCCc4ccccc4)n3)nn12	72
